# Data: ChEMBL document CHEMBL1149583, “Effects of oxygen-sulfur substitution on glycosaminoglycan-priming naphthoxylosides” (Bioorg Med Chem, 2007)
# Legend:
# [1] = Antiproliferative activity against human HFL1 cells after 96 hrs by crystal violet method; assay type: cell-based; conditions: read-out: ED50
# Outline: (§1)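 Seeded at 3000 cells/well (T24) or 5000 cells/well (HFL-1) in DMEM with insulin 10 ng/mL, transferrin 25 ng/mL and 10% FCS. After 4 h, moved to serum-free Ham's F-12 with insulin/transferrin for 24 h. Grown with 10 ng/mL EGF plus xyloside at 25–500 µM for 96 h total. Fixed in 1% glutaraldehyde, stained with 0.1% crystal violet, Triton-lysed, read at A600. ED50 taken relative to untreated controls.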
# T-24 = experiment: Antiproliferative activity against human T24 cells after 96 hrs by crystal violet method; assay type: functional; conditions: T-24, 96 h, read-out: ED50 (the source's name); outline: as §1
# CHO [2] = experiment: Antiproliferative activity against […] CHO cells; assay type: cell-based, Cricetulus griseus; conditions: chinese hamster
# CHO [3] = experiment: Antiproliferative activity against heparan sulfate deficient […] CHO cells; assay type: cell-based, Cricetulus griseus; conditions: chinese hamster
SMILES,GI50 at 96 h [1],EC50 (T-24),Activity (CHO [2]),Activity (CHO [3])
CCCSc1ccc2ccc(O[C@@H]3OC[C@@H](O)[C@H](O)[C@H]3O)cc2c1,25 µM,60 µM,,
O[C@@H]1[C@@H](O)[C@H](Oc2cccc3c(S)cccc23)OC[C@H]1O,60 µM,110 µM,,
O[C@@H]1[C@@H](O)[C@H](Oc2ccc3ccc(S)cc3c2)OC[C@H]1O,100 µM,360 µM,,
Oc1ccc(S[C@@H]2OC[C@@H](O)[C@H](O)[C@H]2O)c2ccccc12,130 µM,160 µM,,
Oc1cccc2c(S[C@@H]3OC[C@@H](O)[C@H](O)[C@H]3O)cccc12,135 µM,320 µM,,
Oc1cc2ccccc2cc1S[C@@H]1OC[C@@H](O)[C@H](O)[C@H]1O,100 µM,260 µM,,
Oc1ccc2ccc(S[C@@H]3OC[C@@H](O)[C@H](O)[C@H]3O)cc2c1,125 µM,230 µM,,
CCCSc1cc2ccccc2cc1O[C@@H]1OC[C@@H](O)[C@H](O)[C@H]1O,30 µM,70 µM,,
O[C@@H]1[C@@H](O)[C@H](Oc2ccc(S)c3ccccc23)OC[C@H]1O,70 µM,55 µM,,
O[C@@H]1[C@@H](O)[C@H](Oc2cc3ccccc3cc2S)OC[C@H]1O,60 µM,145 µM,,
CCCSc1ccc(O[C@@H]2OC[C@@H](O)[C@H](O)[C@H]2O)c2ccccc12,30 µM,30 µM,,
O[C@@H]1[C@@H](O)[C@H](Oc2cccc3cccc(S)c23)OC[C@H]1O,60 µM,45 µM,,
CCCSc1cccc2c(O[C@@H]3OC[C@@H](O)[C@H](O)[C@H]3O)cccc12,20 µM,40 µM,,
O[C@@H]1[C@@H](O)[C@H](Oc2ccc3cc(S)ccc3c2)OC[C@H]1O,60 µM,135 µM,,
Oc1ccc2cc(S[C@@H]3OC[C@@H](O)[C@H](O)[C@H]3O)ccc2c1,145 µM,355 µM,,
CCCSc1cccc2cccc(O[C@@H]3OC[C@@H](O)[C@H](O)[C@H]3O)c12,100 µM,155 µM,,
CCCSc1ccc2cc(O[C@@H]3OC[C@@H](O)[C@H](O)[C@H]3O)ccc2c1,30 µM,40 µM,,
Oc1ccc2cc(O[C@@H]3OC[C@@H](O)[C@H](O)[C@H]3O)ccc2c1,,50 µM,Toxic,Not Active
Oc1cccc2cccc(S[C@@H]3OC[C@@H](O)[C@H](O)[C@H]3O)c12,120 µM,225 µM,,
